# Experimental data published in ChEMBL document CHEMBL3351252, “Design, synthesis, and structure-activity relationship studies of a series of [4-(4-carboxamidobutyl)]-1-arylpiperazines: insights into structural features contributing to dopamine D3 versus D2 receptor subtype selectivity” (J Med Chem, 2014).
# The source made the active and inactive calls. The calls are words filed in the database; no cut-off is given here.
# Species: Homo sapiens
# Test: Selectivity index, ratio of IC50 for human D2LR to IC50 for human D3R by beta-galactosidase based beta-arrestin recruitment assay
# Details: not given
row,SMILES,Ratio IC50
1,O=C(NCCCCN1CCN(c2ccnc3ccccc23)CC1)c1cn2ccccc2n1,3.1
2,CN(C)Cc1c(C(=O)NCCCCN2CCN(c3cc(C(F)(F)F)nc(C(C)(C)C)n3)CC2)nc2ccccn12,30
3,CC(C)(C)c1nc(N2CCN(CCCCNC(=O)c3cn4ccccc4n3)CC2)cc(C(F)(F)F)n1,435
4,COc1ccccc1N1CCN(CCCCNC(=O)c2cn3ccccc3n2)CC1,9.4
5,CC(C)(C)c1nc(N2CCN(CCCCNC(=O)c3cn4ccncc4n3)CC2)cc(C(F)(F)F)n1,163
6,O=C(NCCCCN1CCN(c2cccc(C(F)(F)F)c2)CC1)c1cn2ccccc2n1,33

# Species: Homo sapiens
# Test: Selectivity index, ratio of Ki for human D2LR to Ki or human D3R
# Details: not given
row,Ratio Ki,SMILES
1,29,O=C(NCCCCN1CCN(c2ccnc3ccccc23)CC1)c1cn2ccccc2n1
2,5.4,COc1ccccc1N1CCN(CCCCNC(=O)c2cn3ccccc3n2)CC1
3,56,O=C(NCCCCN1CCN(c2cccc(C(F)(F)F)c2)CC1)c1cn2ccccc2n1

row,SMILES,Ratio Ki
1,CN(C)Cc1c(C(=O)NCCCCN2CCN(c3cc(C(F)(F)F)nc(C(C)(C)C)n3)CC2)nc2ccccn12,10
2,CC(C)(C)c1nc(N2CCN(CCCCNC(=O)c3cn4ccncc4n3)CC2)cc(C(F)(F)F)n1,56

# Biological target: T1, D(3) dopamine receptor (Homo sapiens, UniProt P35462)
# T1 sequence (P35462 whole entry): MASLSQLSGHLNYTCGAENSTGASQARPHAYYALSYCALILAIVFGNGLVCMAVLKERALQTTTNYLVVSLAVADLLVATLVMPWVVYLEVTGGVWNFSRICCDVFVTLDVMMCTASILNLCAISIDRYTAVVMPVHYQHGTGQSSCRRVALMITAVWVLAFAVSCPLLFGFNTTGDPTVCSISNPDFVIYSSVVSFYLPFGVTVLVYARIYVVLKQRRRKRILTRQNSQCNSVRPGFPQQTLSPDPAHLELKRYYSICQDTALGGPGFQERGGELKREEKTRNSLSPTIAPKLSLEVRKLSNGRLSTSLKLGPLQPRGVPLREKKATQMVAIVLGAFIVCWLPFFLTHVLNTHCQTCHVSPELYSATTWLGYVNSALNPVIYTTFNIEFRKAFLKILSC
# Details: CHO, 10 uM
row,SMILES,inhibition
1,CC(C)(C)c1nc(N2CCN(CCCCNC(=O)c3cn4ccccc4n3)CC2)cc(C(F)(F)F)n1,40%
2,CC(C)(C)c1nc(N2CCN(CCCCNC(=O)c3cn4ccncc4n3)CC2)cc(C(F)(F)F)n1,40%

# Biological target: D(3) dopamine receptor (Homo sapiens, UniProt P35462, E90A)
# Sequence (P35462 as listed by the source E90A): as the sequence (P35462 whole entry) above, with G9S, E90A counted along it
# Test: Displacement of [125I]IABN from human D3R E90A mutant expressed in HEK293 cell membranes by gamma counting method
# Details: not given
# How it was run: (§1)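 Membranes from HEK 293 cells stably expressing receptor, prepared in 50 mM Tris-HCl pH 7.4/10 mM EDTA/150 mM NaCl and stored at −80 °C. […] Nonspecific binding defined with 2 μM (+)-butaclamol. Filtered, gamma counted. IC50 from single-site nonlinear regression, converted to Ki.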
row,SMILES,Ki
1,CN(C)Cc1c(C(=O)NCCCCN2CCN(c3cc(C(F)(F)F)nc(C(C)(C)C)n3)CC2)nc2ccccn12,16 nM
2,CC(C)(C)c1nc(N2CCN(CCCCNC(=O)c3cn4ccccc4n3)CC2)cc(C(F)(F)F)n1,13 nM

# Biological target: T2, D(2) dopamine receptor (Homo sapiens, UniProt P14416)
# T2 sequence (P14416 whole entry): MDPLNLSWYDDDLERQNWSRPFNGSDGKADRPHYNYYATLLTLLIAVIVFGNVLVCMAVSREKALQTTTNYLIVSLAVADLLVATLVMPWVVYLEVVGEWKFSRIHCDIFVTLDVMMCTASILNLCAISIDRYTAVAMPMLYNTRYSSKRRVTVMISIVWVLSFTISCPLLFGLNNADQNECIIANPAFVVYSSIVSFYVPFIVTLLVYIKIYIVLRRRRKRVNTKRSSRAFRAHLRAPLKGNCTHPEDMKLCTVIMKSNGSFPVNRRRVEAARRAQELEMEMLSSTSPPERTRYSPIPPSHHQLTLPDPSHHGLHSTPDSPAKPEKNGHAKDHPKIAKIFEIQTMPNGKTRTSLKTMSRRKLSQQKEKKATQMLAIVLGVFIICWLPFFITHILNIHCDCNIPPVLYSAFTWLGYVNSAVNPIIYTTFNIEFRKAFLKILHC
# Test: Inverse agonist activity at human D2LR expressed in CHO-K1 cells assessed as inhibition of basal activity by beta-galactosidase based beta-arrestin recruitment assay
# Format: cell-based
# Details: not given
# How it was run: (§2)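 CHO-K1 cells expressing human D2L receptor, β-arrestin/β-galactosidase fragment-complementation assay. Cells plated 2500/well and grown 48 h at 37 °C. Test compounds given at 11 half-log points from 5 μM, 120 min at 37 °C. Detection reagent added and chemiluminescence read. Results given as % stimulation or inhibition of basal luminescence. Compounds counterscreened for β-gal inhibition.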
row,SMILES,inhibition
1,O=C(NCCCCN1CCN(c2ccnc3ccccc23)CC1)c1cn2ccccc2n1,inactive
2,CN(C)Cc1c(C(=O)NCCCCN2CCN(c3cc(C(F)(F)F)nc(C(C)(C)C)n3)CC2)nc2ccccn12,inactive
3,CC(C)(C)c1nc(N2CCN(CCCCNC(=O)c3cn4ccccc4n3)CC2)cc(C(F)(F)F)n1,inactive
4,COc1ccccc1N1CCN(CCCCNC(=O)c2cn3ccccc3n2)CC1,inactive
5,CC(C)(C)c1nc(N2CCN(CCCCNC(=O)c3cn4ccncc4n3)CC2)cc(C(F)(F)F)n1,inactive
6,O=C(NCCCCN1CCN(c2cccc(C(F)(F)F)c2)CC1)c1cn2ccccc2n1,inactive

# Biological target: T2, D(2) dopamine receptor
# Test: Agonist activity at human D2LR expressed in CHO-K1 cells assessed as stimulation of basal activity by beta-galactosidase based beta-arrestin recruitment assay
# Format: cell-based
# Details: not given
# How it was run: as §2
row,SMILES,Activity
1,O=C(NCCCCN1CCN(c2ccnc3ccccc23)CC1)c1cn2ccccc2n1,inactive
2,CN(C)Cc1c(C(=O)NCCCCN2CCN(c3cc(C(F)(F)F)nc(C(C)(C)C)n3)CC2)nc2ccccn12,inactive
3,CC(C)(C)c1nc(N2CCN(CCCCNC(=O)c3cn4ccccc4n3)CC2)cc(C(F)(F)F)n1,inactive
4,COc1ccccc1N1CCN(CCCCNC(=O)c2cn3ccccc3n2)CC1,inactive
5,CC(C)(C)c1nc(N2CCN(CCCCNC(=O)c3cn4ccncc4n3)CC2)cc(C(F)(F)F)n1,inactive
6,O=C(NCCCCN1CCN(c2cccc(C(F)(F)F)c2)CC1)c1cn2ccccc2n1,inactive

# Biological target: D(3) dopamine receptor (Homo sapiens, UniProt P35462, E90Q)
# Sequence (P35462 as listed by the source E90Q): as the sequence (P35462 whole entry) above, with G9S, E90Q counted along it
# Test: Displacement of [125I]IABN from human D3R E90Q mutant expressed in HEK293 cell membranes by gamma counting method
# Details: not given
# How it was run: as §1
row,SMILES,Ki
1,CN(C)Cc1c(C(=O)NCCCCN2CCN(c3cc(C(F)(F)F)nc(C(C)(C)C)n3)CC2)nc2ccccn12,19 nM
2,CC(C)(C)c1nc(N2CCN(CCCCNC(=O)c3cn4ccccc4n3)CC2)cc(C(F)(F)F)n1,20 nM

# Biological target: T2, D(2) dopamine receptor
# Test: Displacement of [125I]IABN from chimeric human D2 receptor possessing extracellular loop II of D3 receptor expressed in HEK293 cell membranes by gamma counting method
# Details: not given
row,SMILES,Ki
1,CN(C)Cc1c(C(=O)NCCCCN2CCN(c3cc(C(F)(F)F)nc(C(C)(C)C)n3)CC2)nc2ccccn12,72 nM
2,CC(C)(C)c1nc(N2CCN(CCCCNC(=O)c3cn4ccccc4n3)CC2)cc(C(F)(F)F)n1,148 nM

# Biological target: T2, D(2) dopamine receptor
# Test: Displacement of [125I]IABN from wild type human D2R expressed in HEK293 cell membranes by gamma counting method
# Details: not given
row,SMILES,Ki
1,CN(C)Cc1c(C(=O)NCCCCN2CCN(c3cc(C(F)(F)F)nc(C(C)(C)C)n3)CC2)nc2ccccn12,191 nM
2,CC(C)(C)c1nc(N2CCN(CCCCNC(=O)c3cn4ccccc4n3)CC2)cc(C(F)(F)F)n1,702 nM

# Biological target: T2, D(2) dopamine receptor
# Test: Agonist activity at human D2R expressed in CHO cells assessed as stimulation of mitogenesis at 10 uM after 24 hrs by [3H]thymidine uptake assay relative to quinpirole
# Format: cell-based
# Details: not given
# How it was run: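 CHOp-D2 cells grown 48–72 h, then serum-starved 24 h. Exposed to 10 μM compound in serum-free α-MEM for 24 h at 37 °C. Pulsed 2 h with 0.25 μCi [3H]thymidine, trypsinized, filtered and counted. Stimulation expressed relative to maximal quinpirole. Two independent experiments.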
row,SMILES,Activity
1,CC(C)(C)c1nc(N2CCN(CCCCNC(=O)c3cn4ccccc4n3)CC2)cc(C(F)(F)F)n1,0%
2,COc1ccccc1N1CCN(CCCCNC(=O)c2cn3ccccc3n2)CC1,< 20%
3,CC(C)(C)c1nc(N2CCN(CCCCNC(=O)c3cn4ccncc4n3)CC2)cc(C(F)(F)F)n1,< 20%

# Biological target: T2, D(2) dopamine receptor
# Test: Antagonist activity against human D2LR expressed in CHOK1 cells assessed as inhibition of pergolide-induced beta-arrestin translocation by beta-galactosidase based beta-arrestin recruitment assay
# Format: cell-based, CHO-K1
# Details: not given
row,IC50,SMILES
1,161 nM,O=C(NCCCCN1CCN(c2ccnc3ccccc23)CC1)c1cn2ccccc2n1
2,6.6 nM,COc1ccccc1N1CCN(CCCCNC(=O)c2cn3ccccc3n2)CC1
3,60 nM,O=C(NCCCCN1CCN(c2cccc(C(F)(F)F)c2)CC1)c1cn2ccccc2n1

row,SMILES,IC50
1,CC(C)(C)c1nc(N2CCN(CCCCNC(=O)c3cn4ccncc4n3)CC2)cc(C(F)(F)F)n1,49 nM

# Biological target: T2, D(2) dopamine receptor
# Test: Antagonist activity against human D2R expressed in CHO cells assessed as inhibition of quinpirole-induced mitogenesis after 24 hrs by [3H]thymidine uptake assay
# Format: cell-based
# Details: not given
# How it was run: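 Serum-starved CHOp-D2 or CHOp-D3 cells given serial dilutions of test compound plus quinpirole (30 nM final). Incubated at 37 °C for 24 h (D2) or 16 h (D3). Then 2 h [3H]thymidine pulse, filtration and counting.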
row,IC50,SMILES
1,26 nM,COc1ccccc1N1CCN(CCCCNC(=O)c2cn3ccccc3n2)CC1

# Biological target: D(3) dopamine receptor (Homo sapiens, UniProt P35462, S182I)
# Sequence (P35462 as listed by the source S182I): as the sequence (P35462 whole entry) above, with G9S, S182I counted along it
# Test: Displacement of [125I]IABN from human D3R S182I mutant expressed in HEK293 cell membranes by gamma counting method
# Details: not given
# How it was run: as §1
row,SMILES,Ki
1,CN(C)Cc1c(C(=O)NCCCCN2CCN(c3cc(C(F)(F)F)nc(C(C)(C)C)n3)CC2)nc2ccccn12,16 nM
2,CC(C)(C)c1nc(N2CCN(CCCCNC(=O)c3cn4ccccc4n3)CC2)cc(C(F)(F)F)n1,12 nM

# Biological target: T2, D(2) dopamine receptor
# Details: CHO-K1, 500 nM
row,SMILES,inhibition
1,CN(C)Cc1c(C(=O)NCCCCN2CCN(c3cc(C(F)(F)F)nc(C(C)(C)C)n3)CC2)nc2ccccn12,< 30%

# Biological target: T1, D(3) dopamine receptor
# Test: Displacement of [125I]IABN from wild type human D3R expressed in HEK293 cell membranes by gamma counting method
# Details: not given
# How it was run: as §1
row,SMILES,Ki
1,CN(C)Cc1c(C(=O)NCCCCN2CCN(c3cc(C(F)(F)F)nc(C(C)(C)C)n3)CC2)nc2ccccn12,9.1 nM
2,CC(C)(C)c1nc(N2CCN(CCCCNC(=O)c3cn4ccccc4n3)CC2)cc(C(F)(F)F)n1,8.4 nM

# Biological target: T2, D(2) dopamine receptor
# Test: Displacement of [125I]IABN from human D2LR expressed in HEK293 cell membranes by gamma counting method
# Details: not given
row,Ki,SMILES
1,19 nM,COc1ccccc1N1CCN(CCCCNC(=O)c2cn3ccccc3n2)CC1
2,162 nM,O=C(NCCCCN1CCN(c2cccc(C(F)(F)F)c2)CC1)c1cn2ccccc2n1

# Biological target: T1, D(3) dopamine receptor
# Test: Antagonist activity against D3R in human U2OS cells assessed as inhibition of (+)-PD128907-induced beta-arrestin translocation by beta-galactosidase based beta-arrestin recruitment assay
# Format: cell-based
# Details: not given
row,IC50,SMILES
1,52 nM,O=C(NCCCCN1CCN(c2ccnc3ccccc23)CC1)c1cn2ccccc2n1
2,0.7 nM,COc1ccccc1N1CCN(CCCCNC(=O)c2cn3ccccc3n2)CC1
3,1.8 nM,O=C(NCCCCN1CCN(c2cccc(C(F)(F)F)c2)CC1)c1cn2ccccc2n1

row,SMILES,IC50
1,CC(C)(C)c1nc(N2CCN(CCCCNC(=O)c3cn4ccccc4n3)CC2)cc(C(F)(F)F)n1,0.6 nM
2,CC(C)(C)c1nc(N2CCN(CCCCNC(=O)c3cn4ccncc4n3)CC2)cc(C(F)(F)F)n1,0.3 nM

# Biological target: T1, D(3) dopamine receptor
# Details: CHO, 1 uM
row,SMILES,inhibition
1,CC(C)(C)c1nc(N2CCN(CCCCNC(=O)c3cn4ccccc4n3)CC2)cc(C(F)(F)F)n1,< 30%
2,CC(C)(C)c1nc(N2CCN(CCCCNC(=O)c3cn4ccncc4n3)CC2)cc(C(F)(F)F)n1,< 30%

# Biological target: T1, D(3) dopamine receptor
# Test: Displacement of [125I]IABN from human D3R expressed in HEK293 cell membranes by gamma counting method
# Details: not given
row,Ki,SMILES
1,20 nM,O=C(NCCCCN1CCN(c2ccnc3ccccc23)CC1)c1cn2ccccc2n1
2,3.5 nM,COc1ccccc1N1CCN(CCCCNC(=O)c2cn3ccccc3n2)CC1
3,2.9 nM,O=C(NCCCCN1CCN(c2cccc(C(F)(F)F)c2)CC1)c1cn2ccccc2n1

# Biological target: T2, D(2) dopamine receptor
# Details: CHO, 1 uM
row,SMILES,inhibition
1,CC(C)(C)c1nc(N2CCN(CCCCNC(=O)c3cn4ccccc4n3)CC2)cc(C(F)(F)F)n1,< 30%
2,CC(C)(C)c1nc(N2CCN(CCCCNC(=O)c3cn4ccncc4n3)CC2)cc(C(F)(F)F)n1,< 30%

# Biological target: T2, D(2) dopamine receptor
# Test: Agonist activity against human D2R expressed in HEK293 cells assessed as inhibition of forskolin-induced adenyl cyclase activity at 10 times Ki relative to quinpirole
# Format: functional, cell-based
# Details: not given
# How it was run: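 Whole HEK 293 cells expressing human D2R, prelabelled with [2,8-3H]adenine for 75 min at 37 °C, then given 0.1 mM IBMX. […] Stopped with TCA. [3H]cAMP separated on Dowex/alumina. Inhibition normalized to 1 μM quinpirole. Mean ± SEM of ≥3 experiments.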
row,inhibition,SMILES
1,1.4%,O=C(NCCCCN1CCN(c2ccnc3ccccc23)CC1)c1cn2ccccc2n1
2,25%,COc1ccccc1N1CCN(CCCCNC(=O)c2cn3ccccc3n2)CC1
3,32%,O=C(NCCCCN1CCN(c2cccc(C(F)(F)F)c2)CC1)c1cn2ccccc2n1

row,SMILES,inhibition
1,CN(C)Cc1c(C(=O)NCCCCN2CCN(c3cc(C(F)(F)F)nc(C(C)(C)C)n3)CC2)nc2ccccn12,8.9%
2,CC(C)(C)c1nc(N2CCN(CCCCNC(=O)c3cn4ccccc4n3)CC2)cc(C(F)(F)F)n1,-1.9%

# Biological target: T1, D(3) dopamine receptor
# Test: Displacement of [125I]IABN from chimeric human D3 receptor possessing extracellular loop II of D2 receptor expressed in HEK293 cell membranes by gamma counting method
# Details: not given
# How it was run: as §1
row,SMILES,Ki
1,CN(C)Cc1c(C(=O)NCCCCN2CCN(c3cc(C(F)(F)F)nc(C(C)(C)C)n3)CC2)nc2ccccn12,27 nM
2,CC(C)(C)c1nc(N2CCN(CCCCNC(=O)c3cn4ccccc4n3)CC2)cc(C(F)(F)F)n1,40 nM
